In ChEMBL document CHEMBL1240439, “Synthesis and docking studies of novel benzopyran-2-ones with anticancer activity” (2010):

Legend:
Assay type in all cases: functional
SF-295 = assay: Cytotoxicity against human SF295 cells assessed as cell growth at 10 uM after 48 hrs by sulforhodamine B assay; settings: SF-295, 48 h, read-out: Activity
NCI-H522 = assay: Cytotoxicity against human NCI-H522 cells assessed as cell growth at 10 uM after 48 hrs by sulforhodamine B assay; settings: NCI-H522, 48 h, read-out: Activity
HT-29 = assay: Cytotoxicity against human HT-29 cells assessed as cell growth at 10 uM after 48 hrs by sulforhodamine B assay; settings: HT-29, 48 h, read-out: Activity
OVCAR-4 = assay: Cytotoxicity against human OVCAR4 cells assessed as cell growth at 10 uM after 48 hrs by sulforhodamine B assay; settings: OVCAR-4, 48 h, read-out: Activity
T47D = assay: Cytotoxicity against human T47D cells assessed as cell growth at 10 uM after 48 hrs by sulforhodamine B assay; settings: read-out: Activity
HOP-92 = assay: Cytotoxicity against human HOP92 cells assessed as cell growth at 10 uM after 48 hrs by sulforhodamine B assay; settings: HOP-92, 48 h, read-out: Activity
NCI-H322M = assay: Cytotoxicity against human NCI-H322M cells assessed as cell growth at 10 uM after 48 hrs by sulforhodamine B assay; settings: read-out: Activity
NCI-H460 = assay: Cytotoxicity against human NCI-H460 cells assessed as cell growth at 10 uM after 48 hrs by sulforhodamine B assay; settings: NCI-H460, 48 h, read-out: Activity
NCI-H226 = assay: Cytotoxicity against human NCI-H226 cells assessed as cell growth at 10 uM after 48 hrs by sulforhodamine B assay; settings: NCI-H226, 48 h, read-out: Activity
COLO 205 = assay: Cytotoxicity against human COLO205 cells assessed as cell growth at 10 uM after 48 hrs by sulforhodamine B assay; settings: COLO 205, 48 h, read-out: Activity
HCT-15 = assay: Cytotoxicity against human HCT15 cells assessed as cell growth at 10 uM after 48 hrs by sulforhodamine B assay; settings: HCT-15, 48 h, read-out: Activity
SW-620 = assay: Cytotoxicity against human SW620 cells assessed as cell growth at 10 uM after 48 hrs by sulforhodamine B assay; settings: SW-620, 48 h, read-out: Activity
MCF7 = assay: Cytotoxicity against human MCF7 cells assessed as cell growth at 10 uM after 48 hrs by sulforhodamine B assay; settings: MCF7, 48 h, read-out: Activity
[1] = Cytotoxicity against human Hs 578T cells assessed as cell growth at 10 uM after 48 hrs by sulforhodamine B assay; settings: read-out: Activity
IGROV-1 = assay: Cytotoxicity against human IGROV1 cells assessed as cell growth at 10 uM after 48 hrs by sulforhodamine B assay; settings: IGROV-1, 48 h, read-out: Activity
SK-OV-3 = assay: Cytotoxicity against human SKOV3 cells assessed as cell growth at 10 uM after 48 hrs by sulforhodamine B assay; settings: SK-OV-3, 48 h, read-out: Activity
CCRF-CEM [2] = assay: Cytotoxicity against human CCRF-CEM cells assessed as cell growth at 10 uM after 48 hrs by sulforhodamine B assay; settings: read-out: Activity
A498 = assay: Cytotoxicity against human A498 cells assessed as cell growth at 10 uM after 48 hrs by sulforhodamine B assay; settings: A498, 48 h
TK-10 = assay: Cytotoxicity against human TK10 cells assessed as cell growth at 10 uM after 48 hrs by sulforhodamine B assay; settings: TK-10, 48 h, read-out: Activity
UO-31 = assay: Cytotoxicity against human UO31 cells assessed as cell growth at 10 uM after 48 hrs by sulforhodamine B assay; settings: UO-31, 48 h, read-out: Activity
LOX IMVI [3] = assay: Cytotoxicity against human LOXIMVI cells assessed as cell growth at 10 uM after 48 hrs by sulforhodamine B assay; settings: read-out: Activity
M14 = assay: Cytotoxicity against human M14 cells assessed as cell growth at 10 uM after 48 hrs by sulforhodamine B assay; settings: M14, 48 h, read-out: Activity
Malme-3M = assay: Cytotoxicity against human MALME-3M cells assessed as cell growth at 10 uM after 48 hrs by sulforhodamine B assay; settings: read-out: Activity
SK-MEL-28 = assay: Cytotoxicity against human SK-MEL-28 cells assessed as cell growth at 10 uM after 48 hrs by sulforhodamine B assay; settings: SK-MEL-28, 48 h, read-out: Activity
DU-145 = assay: Cytotoxicity against human DU145 cells assessed as cell growth at 10 uM after 48 hrs by sulforhodamine B assay; settings: DU-145, 48 h, read-out: Activity
U-251 = assay: Cytotoxicity against human U251 cells assessed as cell growth at 10 uM after 48 hrs by sulforhodamine B assay; settings: U-251, 48 h, read-out: Activity
[4] = Cytotoxicity against human lung cancer cells after 48 hrs by sulforhodamine B assay; settings: Cancer cell lines
In short: (§1)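 Cells plated at 5000–40,000/well according to doubling time, then held 24 h at 37 °C, 5% CO2, with time-zero plates TCA-fixed. DMSO stocks (400× top concentration) were diluted in medium containing 50 μg/ml gentamycin, giving five 10-fold or ½-log concentrations. After 48 h, adherent cells were fixed in 10% TCA and suspension cells in 16% TCA (final), stained with 0.4% SRB, read at 515 nm. GI50, TGI and LC50 were calculated per cell line.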

[5] = Cytotoxicity against human breast cancer cells after 48 hrs by sulforhodamine B assay; settings: Cancer cell lines; in short: as §1
CCRF-CEM [6] = assay: Cytotoxicity against human CCRF-CEM cells after 48 hrs by sulforhodamine B assay
In short: (§2)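 Cells were plated at 5000–40,000/well according to doubling time and preincubated 24 h at 37 °C, 5% CO2. Time-zero plates were TCA-fixed. DMSO stocks were diluted in medium with gentamycin to five concentrations (10-fold or ½ log series) plus control, then incubated 48 h. Adherent cells were fixed with cold TCA (suspension cells with 16% final), stained with SRB, and read at 515 nm. GI50, TGI and LC50 were calculated per line.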

HL-60(TB) = assay: Cytotoxicity against human HL-60(TB) cells after 48 hrs by sulforhodamine B assay; settings: HL-60, 48 h
In short: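 Cells plated at 5000–40,000/well by doubling time and held 24 h at 37 °C, 5% CO2, with TCA-fixed zero-time plates. Drug given as DMSO stock diluted in medium with 50 μg/ml gentamycin, five concentrations (10-fold or ½ log steps), for 48 h. Settled suspension cells fixed with TCA (final 16%), stained with 0.4% SRB, read at 515 nm. GI50, TGI and LC50 calculated.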

LOX IMVI [7] = assay: Cytotoxicity against human LOXIMVI cells after 48 hrs by sulforhodamine B assay; in short: as §2
[8] = read-out: LC50 (the source's name)

`Cc1cc(=O)n(C(=O)COc2ccc3c(-c4ccccc4)cc(=O)oc3c2C)[nH]1` gave a growth at 10 µM (SF-295) of -77.2%, a growth at 10 µM (NCI-H522) of -39.2% and a growth at 10 µM (HT-29) of -44.2%. For the same molecule, the growth at 10 µM (OVCAR-4) was -42.9%, the growth at 10 µM (T47D) was -1.54% and the growth at 10 µM (HOP-92) was -64.4%. For the same molecule, the growth at 10 µM (NCI-H322M) was -24.7%, the growth at 10 µM (NCI-H460) was 10.9% and the growth at 10 µM (NCI-H226) was 0.36%. The growth at 10 µM (COLO 205) was 6.21%, the growth at 10 µM (HCT-15) was 38.3% and the growth at 10 µM (SW-620) was -65.9%. For the same molecule, the growth at 10 µM (MCF7) was -14.4%, the growth at 10 µM [1] was -4.17% and the growth at 10 µM (IGROV-1) was -17.5%. The growth at 10 µM (SK-OV-3) was 15.9%, the growth at 10 µM (CCRF-CEM [2]) was 13.5% and the TGI (A498) was 3.76 µM. The growth at 10 µM (A498; read-out: Activity) was -3.79%, the growth at 10 µM (TK-10) was -33.4% and the growth at 10 µM (UO-31) was 18.6%. It also gave a growth at 10 µM (LOX IMVI [3]) of -61.8%, a growth at 10 µM (M14) of 17.6% and a growth at 10 µM (Malme-3M) of -8.61%. It also gave a growth at 10 µM (SK-MEL-28) of -47.2%, a growth at 10 µM (DU-145) of -56.3% and a growth at 10 µM (U-251) of -72.4%. It also gave a GI50 [4] of 3.69 µM, a TGI [4] of 37.4 µM and a CC50 [4, 8] of 65.1 µM. The GI50 [5] was 4.23 µM, the TGI [5] was 33.7 µM and the CC50 [5, 8] was 87.5 µM. It also gave a GI50 (CCRF-CEM [6]) of under 0.04 µM, a TGI (CCRF-CEM [6]) of 0.57 µM and a TGI (HL-60(TB)) of 2.62 µM. It also gave a GI50 (LOX IMVI [7]) of 1.99 µM and a TGI (LOX IMVI [7]) of 3.88 µM.
